Screening results: PubChem BioAssay, several laboratories
Cl transport mod = modulators of human KCC2 chloride dependent transport; KCC2 cells, thallium flux FluoZin-2 fluorescence; B-score of Tl+ flux slope (higher = more flux/activation; lower = inhibition) at 10 µM; 190,000 compounds, 2.2% hits;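 active = thallium flux slope and its plate-corrected score both differing from the plate sample mean at a set confidence after two filtering rounds, in either direction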;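 also: slope of fluorescence scaled to starting intensity during 10 to 20 s after thallium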
KCNQ1 act = human KCNQ1 channel potentiation or activation; CHO-K1 KCNQ1, thallium flux FluxOR fluorescence; stronger effect = higher value; 310,000 compounds, 0.35% hits; B-score at 10 µM; P51787;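 active = fluorescence ratio B-score, a plate-corrected score, at least three library SD, with initial intensity B-score within 5 SD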
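Doses: Single concentration per compound, DMSO matched to controls | Test system: KCNQ1-transfected CHO-K1 cells | Timing: 90 min dye loading and 20 min compound exposure, both at room temperature | Measured by: Kinetic FluxOR thallium fluorescence, 10-s 1-Hz baseline, 110-s post-stimulus read | Medium: Assay buffer with matched DMSO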
KCNQ1 inh = human KCNQ1 channel inhibition; CHO-K1 KCNQ1, FluxOR thallium flux fluorescence; stronger effect = higher value; B-score at 10 µM; 310,000 compounds, 1.3% hits; AID 2642;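 active = compounds whose thallium flux B-score, printed positive for inhibition, exceeds three library SD while starting fluorescence stays within three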;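 also: channel opened by potassium depolarization with thallium stimulus after 20 min compound exposure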
SUMO Mot1 rescue = blocks SUMOylation pathway, rescuing yeast Mot1-301 growth; S. cerevisiae Mot1-301 growth rescue, ATP luminescence, 38.5C; percent above DMSO median, 100 means doubled; growth rescue, % at 18.8 µM; 320,000 compounds, 1% hits; AID 2716;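 active = every valid replicate shows activation above 250% relative to neutral control wells; inactive = the rest, any valid replicate at or below 250%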;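 also: OY570 slx delta 5 strain wells were the positive control but not used for scaling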
hERG protect = compounds protecting human hERG from proarrhythmic drug block; Q12809; CHO-hERG, FluxOR thallium flux, dofetilide IC70 present; activation (rescue from dofetilide block), less the hit threshold, % at 10 µM; 310,000 compounds, 0.51% hits;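 active = activation above the mean of controls blocked by dofetilide plus 5 SD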;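 also: thallium influx through hERG after potassium depolarization seen as dye fluorescence rise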
Target sequence (Q12809 whole entry, looked up): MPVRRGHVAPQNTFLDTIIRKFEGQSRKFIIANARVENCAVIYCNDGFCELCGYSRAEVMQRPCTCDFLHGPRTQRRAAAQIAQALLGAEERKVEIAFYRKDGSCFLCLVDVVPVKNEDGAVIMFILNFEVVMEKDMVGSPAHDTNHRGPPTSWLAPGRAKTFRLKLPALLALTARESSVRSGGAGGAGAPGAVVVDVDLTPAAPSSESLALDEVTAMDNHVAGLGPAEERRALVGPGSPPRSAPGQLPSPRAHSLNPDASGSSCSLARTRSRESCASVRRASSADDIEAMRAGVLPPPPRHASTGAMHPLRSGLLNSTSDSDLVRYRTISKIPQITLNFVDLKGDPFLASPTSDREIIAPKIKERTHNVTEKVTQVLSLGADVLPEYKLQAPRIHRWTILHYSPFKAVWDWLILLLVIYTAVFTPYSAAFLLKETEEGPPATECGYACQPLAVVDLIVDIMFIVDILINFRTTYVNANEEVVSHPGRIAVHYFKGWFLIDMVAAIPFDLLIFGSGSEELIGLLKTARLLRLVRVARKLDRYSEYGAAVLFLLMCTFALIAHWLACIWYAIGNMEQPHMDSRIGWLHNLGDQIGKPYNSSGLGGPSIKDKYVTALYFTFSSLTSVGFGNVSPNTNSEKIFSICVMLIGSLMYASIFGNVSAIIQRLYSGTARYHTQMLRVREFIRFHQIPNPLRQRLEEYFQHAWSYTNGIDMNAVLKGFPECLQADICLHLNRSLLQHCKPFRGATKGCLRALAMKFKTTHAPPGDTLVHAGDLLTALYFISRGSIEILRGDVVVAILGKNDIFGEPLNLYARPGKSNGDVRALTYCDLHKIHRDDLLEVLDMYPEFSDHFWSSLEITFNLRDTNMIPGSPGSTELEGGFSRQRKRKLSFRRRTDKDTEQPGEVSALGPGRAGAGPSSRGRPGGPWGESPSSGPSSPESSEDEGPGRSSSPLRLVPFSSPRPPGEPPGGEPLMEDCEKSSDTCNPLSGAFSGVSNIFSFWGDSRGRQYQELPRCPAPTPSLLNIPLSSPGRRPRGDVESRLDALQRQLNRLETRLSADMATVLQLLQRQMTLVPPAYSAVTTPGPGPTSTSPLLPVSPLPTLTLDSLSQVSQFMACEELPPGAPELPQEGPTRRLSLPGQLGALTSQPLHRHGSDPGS
AI-2 QS mod = Vibrio harveyi AI-2 quorum sensing modulation. Vibrio harveyi JMH597 AI-2 luminescence/OD600 ratio, 9 h; stronger effect = lower value; strain lacks LuxN and CqsS sensors; 0 = neutral-control median. activity change, % at 7.5 µM. 300,000 compounds, 0.4% hits. AID 2094; in the data active = activity change below about -75%, passing the limit was not always enough; inconclusive = no clear call, values can overlap the other calls;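 also: luminescence divided by OD600 gain over 9 h not by final OD600 alone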
KCC2 secondary = confirmation of human KCC2 transport modulators. normalised thallium flux (F/F0 slope) at 10 µM. HEK293-KCC2, thallium flux, FluoZin2 fluorescence; stronger effect = higher value. shares compounds with Cl transport mod. 3,700 compounds, 15% hits;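 active = thallium flux slope above the same plate's solvent-only control mean plus 3 SD; inconclusive = the two replicate wells disagree; inactive = no significant difference from solvent-only control wells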
KCC2 bumet counter = thallium flux persisting under bumetanide in KCC2 cells, counter-screen secondary assay | normalized thallium flux at 10 µM | shares compounds with Cl transport mod | AID 1714 | HEK293-KCC2 + bumetanide/ouabain, thallium flux FluoZin2; stronger effect = higher value | 3,700 compounds, 49% hits;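 active = thallium entry rate above the same plate's blocked-transporter control wells by more than 3 SD; inconclusive = the two repeat wells disagree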;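 also: raw slope of fluorescence over initial fluorescence between 10 and 20 s after thallium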
KCC2 sec2 = KCC2 (human) modulation, second secondary assay. shares compounds with Cl transport mod. HEK293-KCC2, thallium flux FluoZin2 fluorescence; actives lie on both sides; F/F0 rise rate, 10–20 s post-thallium. normalized thallium flux at 10 µM. 3,700 compounds, 23% hits. AID 1715;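 active = thallium flux slope more than 3 SD above or below the plate's solvent-only control mean, mostly below; inconclusive = the two repeat wells disagreed; inactive = no significant shift from solvent-only controls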;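 also: raw slope with 0.1% DMSO as baseline and bumetanide as block control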
HEK293 Tl flux = counter-screen for KCC2 modulators: effect in parental HEK293 cells; thallium flux FluoZin2, ouabain; baseline-ratio fluorescence slope, 10–20 s after thallium; thallium flux rate (normalised fluorescence) at 10 µM; 3,700 compounds, 46% hits; shares compounds with Cl transport mod;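 active = thallium flux rate significantly above the same plate's solvent-only control wells, beyond their mean plus 3 SD; inconclusive = the two replicate wells gave conflicting results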
KCC2 ouabain = KCC2 (human) modulation, ouabain retest. shares compounds with Cl transport mod. HEK293-KCC2, thallium flux FluoZin2 fluorescence; bidirectional: low = inhibitor, high = activator. raw Tl+ flux slope (below DMSO = inhibition, above = activation) at 10 µM. 3,700 compounds, 48% hits. AID 1717;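 active = thallium flux slope beyond 3 SD from same-plate DMSO control mean in most replicates, usually higher, sometimes lower; inconclusive = repeat tests gave conflicting results; inactive = no significant difference from controls in most replicates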;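 also: slope of initial-normalized fluorescence between seconds 10 and 20 after thallium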
HEK counter2 = counter-screen for KCC2 modulators: effect in parental HEK293 cells; 3,700 compounds, 33% hits; AID 1718; thallium flux slope at 10 µM; thallium flux FluoZin-2 fluorescence slope; shares compounds with Cl transport mod;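 active = thallium flux slope above the same plate's solvent-control mean plus 3 SD in both duplicate wells; inconclusive = duplicate wells that disagreed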;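 also: run without ouabain in cells lacking the KCC2 cotransporter; slope of fluorescence scaled to its starting value between 10 and 20 s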
Numbers without * were called inactive; i = inactive; ? = inconclusive; nt = not tested or not shown. Most compounds without a hit are left out; they make up all but 4.2% or so of the library.

SMILES	Cl transport mod	KCNQ1 act	KCNQ1 inh	SUMO Mot1 rescue	hERG protect	AI-2 QS mod	KCC2 secondary	KCC2 bumet counter	KCC2 sec2	HEK293 Tl flux	KCC2 ouabain	HEK counter2
Cn1c(-c2csc(-c3ccccc3)n2)n[nH]c1=S	5.2*	i	i	28	-3	17	0.0071	0.021*	0.033	0.017*	0.028*	0.02*
O=C(NCc1cccc(F)c1)C1CCN(C(=O)c2sccc2-n2cccc2)CC1	0.7	i	i	19	-9	11	nt	nt	nt	nt	nt	nt
O=C(Nc1nc2c(Cl)cccc2s1)c1ccc(Br)o1	nt	i	i	-11	-8	33	?	0.027*	0.033	0.034*	0.031*	0.014*
COc1ccc(Cl)cc1C(=O)NNC(=S)NC(=O)c1cc(-c2ccccc2)nc2ccccc12	4.8*	8*	i	-1	-5	40	0.006	0.0087*	0.034	0.012*	0.022	0.012
CC(C)CCNC(=O)[C@H](CSCc1ccccc1)N1Cc2ccccc2C1=O	-4.2*	i	i	-20	-9	9	0.0058*	0.0045	?	?	0.014*	0.0093
Cc1cccc(C)c1N(CC(=O)NCc1ccccc1)C(=O)c1csnn1	nt	i	i	21	-13	nt	nt	nt	nt	nt	nt	nt
COc1ccc(CNC(=O)COc2ccc(S(=O)(=O)N3CCOCC3)cc2C)cc1	nt	i	i	9	-13	5	nt	nt	nt	nt	nt	nt
Cc1ccc(/C=N/n2c(-c3cccc(Cl)c3)n[nH]c2=S)o1	45*	i	i	7	-4	11	0.0066	0.046*	0.032	0.029*	0.04*	0.02*
O=C(NC(=S)Nc1ccc(N2CCOCC2)cc1)c1cncc(Br)c1	5.5*	i	i	8	-5	28	0.0091	0.019*	0.036	?	0.026*	0.013
CCN(C(=S)NC(=O)C1CCCC1)C1CCCCC1	7.3*	i	i	-18	-9	24	0.012	0.03*	0.038	?	0.033*	?
O=C(Cc1ccc(Cl)cc1)NC1CCCCCC1	nt	i	i	48	-4	10	nt	nt	nt	nt	nt	nt
Cc1sc(-n2c(C)cc(/C=C3\SC(=S)NC3=O)c2C)c(C#N)c1C	9*	9*	i	-3	-4	28	0.0063	0.016*	0.031	0.016*	?	?
Cc1ccc(C)c(N2C(=O)c3cc(N4CCOCC4)c([N+](=O)[O-])cc3C2=O)c1	-0.39	i	i	nt	-7	15	nt	nt	nt	nt	nt	nt
CCOC(=O)c1sc(-c2ccc(Cl)cc2Cl)nc1O	9.2*	i	i	-16	-8	34	0.007	0.02*	0.028	0.017*	0.026*	0.013*
COCC(=O)Nc1cc(OC)ccc1OC	nt	i	i	-13	-6	46	0.01	?	0.035	?	0.023	?
O=S(=O)(c1cccc(F)c1)N1CCN(c2nc(-c3cccnc3)nc3ccccc23)CC1	nt	nt	nt	4	nt	nt	nt	nt	nt	nt	nt	nt
